The target of one series is T1, Vitamin D3 receptor (Homo sapiens, UniProt P11473).
T1 sequence (P11473 whole entry): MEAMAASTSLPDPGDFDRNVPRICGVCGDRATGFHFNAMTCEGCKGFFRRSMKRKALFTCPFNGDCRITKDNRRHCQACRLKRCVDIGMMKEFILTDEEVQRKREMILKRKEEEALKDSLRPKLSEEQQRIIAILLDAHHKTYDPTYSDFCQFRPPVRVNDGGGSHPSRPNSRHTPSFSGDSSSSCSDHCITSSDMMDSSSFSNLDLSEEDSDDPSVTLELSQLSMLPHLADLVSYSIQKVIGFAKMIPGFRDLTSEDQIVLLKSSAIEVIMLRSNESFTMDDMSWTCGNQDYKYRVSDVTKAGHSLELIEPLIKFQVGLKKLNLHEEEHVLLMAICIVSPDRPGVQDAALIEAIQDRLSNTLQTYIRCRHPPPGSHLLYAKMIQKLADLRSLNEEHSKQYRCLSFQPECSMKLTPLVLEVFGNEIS
As to the kind of experiment: Antagonist activity at human VDR transfected in HEK293T cells measured after 24 hrs by luciferase reporter gene assay. It is filed as cell-based, HEK-293T.

Series [1] has as its target T2, Bile acid receptor (Homo sapiens, UniProt Q96RI1).
T2 sequence (Q96RI1 whole entry): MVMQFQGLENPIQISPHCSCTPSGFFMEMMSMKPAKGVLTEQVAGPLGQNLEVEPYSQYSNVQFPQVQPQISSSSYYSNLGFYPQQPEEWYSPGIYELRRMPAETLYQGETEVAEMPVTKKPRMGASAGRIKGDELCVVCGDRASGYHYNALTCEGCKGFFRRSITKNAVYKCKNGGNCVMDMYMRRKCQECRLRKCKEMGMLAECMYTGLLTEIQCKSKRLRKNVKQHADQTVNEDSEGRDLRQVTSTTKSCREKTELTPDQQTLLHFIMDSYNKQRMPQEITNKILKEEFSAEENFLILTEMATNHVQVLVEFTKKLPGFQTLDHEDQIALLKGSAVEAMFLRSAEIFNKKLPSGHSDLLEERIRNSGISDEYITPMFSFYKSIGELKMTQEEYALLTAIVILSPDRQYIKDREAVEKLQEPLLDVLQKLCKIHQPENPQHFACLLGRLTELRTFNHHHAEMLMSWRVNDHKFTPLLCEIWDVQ
As to the kind of experiment: Agonist activity at human FXR expressed in human HuH7 cells by luciferase reporter gene assay. It is filed as cell-based, Huh-7. (In general: In a reporter assay the amount or activity of a reporter protein is the signal.)

The target in series [2] is T2, Bile acid receptor. As to the kind of experiment: Agonist activity at GST-fused FXR-LBD (unknown origin) incubated with Fluorecein-SRC2-2 coactivator peptide as substrate by TR-FRET assay. Background: Time-resolved FRET reads energy transfer from a long-lived donor to a nearby acceptor.
The test system of the next series is Huh-7. As to the kind of experiment: Cytotoxicity against human HuH7 cells assessed as cell viability by MTT assay. Type of series: cell-based.
In another series the test system is HEK-293T. In words: Cytotoxicity against human HEK293T cells assessed as cell viability by MTT assay. It is filed as cell-based. (Formazan colour is commonly taken as a measure of viable cells.)
Series [3] is described as follows: Cytotoxicity against mouse ST-2 cells assessed as cell viability upto 5 uM incubated for 12 days by WST-8 assay. Type of series: cell-based. The conditions noted are these: 288 h. In a few lines:
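ST-2 mesenchymal stem cells kept 12 days in RPMI-1640 medium containing compound at 0–10 μM. Viability read by WST-8 assay and expressed relative to untreated (0 μM) cells set as 100%. Means ± S.D., n=5.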

A word on the IC50: it is the concentration that gives 50% inhibition. A higher IC50 goes with weaker potency in that assay. At Vitamin D3 receptor, `CC(C)c1onc(-c2c(Cl)cccc2Cl)c1COc1ccc(/C=C/c2cccc(C(=O)O)c2)c(Cl)c1` gave an IC50 greater than 10000 nM.
For orientation: EC50 means the midpoint of the concentration-response curve. A high value points to a less potent agent. As to `CC(C)c1onc(-c2c(Cl)cccc2Cl)c1COc1ccc(-c2nc3ccc(C(=O)O)cc3n2CC(C)(C)C)cc1`, the EC50 on Bile acid receptor [1] was 13 nM; at Bile acid receptor [2] it was 24.8 nM. For the same molecule, the Activity entry in the series with Huh-7 and in the series with HEK-293T was “Toxic” in each case.
Consider `CC(C)c1onc(-c2c(Cl)cccc2Cl)c1COc1ccc(-c2nc3cc(C(=O)O)ccc3n2C)cc1`, for which the Activity result with Huh-7 and with HEK-293T was “Toxic” throughout.
Turning to `CC(C)c1onc(-c2c(Cl)cccc2Cl)c1COc1ccc(-c2nc3ccc(C(=O)O)cc3n2C(C)C)cc1`, the Activity entry with Huh-7 and in the series with HEK-293T was “Toxic” in each case.
Take `CC(C)c1onc(-c2c(Cl)cccc2Cl)c1COc1ccc(-c2nc3ccc(C(=O)O)cc3n2CC2CCCCC2)c(Cl)c1`: the Activity result with Huh-7 and with HEK-293T was “Toxic” each time.
`CCCn1c(-c2ccc(OCc3c(-c4c(Cl)cccc4Cl)noc3C(C)C)cc2)nc2ccc(C(=O)O)cc21`: the Activity result with Huh-7 and in the series on HEK-293T was “Toxic” each time.
Take `CC(C)c1onc(-c2c(Cl)cccc2Cl)c1COc1ccc(-c2nc3ccc(C(=O)O)cc3n2C2CCC2)cc1`: the Activity entry with Huh-7 and in the series with HEK-293T was “Toxic” each time.
Take `CCCC(CCC)n1c(-c2ccc(OCc3c(-c4c(Cl)cccc4Cl)noc3C(C)C)cc2)nc2ccc(C(=O)O)cc21`: the Activity entry in the series on Huh-7 and in the series on HEK-293T was “Toxic” throughout. The molecule also yielded an IC50 against Vitamin D3 receptor greater than 10000 nM.
Regarding `CCC(CC)n1c(-c2ccc(OCc3c(-c4c(Cl)cccc4Cl)noc3C(C)C)cc2Cl)nc2ccc(C(=O)O)cc21`, the EC50 at Bile acid receptor [1] was determined as 1.6 nM; at Bile acid receptor [2], 21.6 nM. In addition, the Activity entry with Huh-7 and with HEK-293T was “Toxic” throughout.
On to `CC(C)c1onc(-c2c(Cl)cccc2Cl)c1COc1ccc(-c2nc3ccc(C(=O)O)cc3n2CC2CCCCC2)cc1`, for which the Activity result in series [3] was “Non-Toxic”; in the series on Huh-7 it was “Toxic”; with HEK-293T, “Toxic”.
On to `CC(=O)N1CCC(n2c(-c3ccc(OCc4c(-c5c(Cl)cccc5Cl)noc4C(C)C)cc3)nc3ccc(C(=O)O)cc32)CC1`, for which the Activity result with Huh-7 and in the series on HEK-293T was “Toxic” throughout. Further, the IC50 at Vitamin D3 receptor is greater than 10000 nM.
For `CCC(CC)n1c(-c2ccc(OCc3c(-c4c(Cl)cccc4Cl)noc3C(C)C)cc2)nc2ccc(C(=O)O)cc21`, the results for the Activity entry (in series [3]; in the series on Huh-7; in the series with HEK-293T) were “Non-Toxic”, “Toxic” and “Toxic”, respectively.
Take `CCC(CC)n1c(-c2ccc(OCc3c(-c4c(Cl)cccc4Cl)noc3C(C)C)cc2F)nc2ccc(C(=O)O)cc21`: the Activity result in the series with Huh-7 and in the series with HEK-293T was “Toxic” throughout. At Vitamin D3 receptor, this molecule came in with an IC50 greater than 10000 nM.
Regarding `CCn1c(-c2ccc(OCc3c(-c4c(Cl)cccc4Cl)noc3C(C)C)cc2)nc2ccc(C(=O)O)cc21`, the Activity result in the series with Huh-7 and in the series on HEK-293T was “Toxic” each time.
As to `CC(C)c1onc(-c2c(Cl)cccc2Cl)c1COc1ccc(-c2nc3ccc(C(=O)O)cc3n2C2CCCC2)cc1`, the Activity result with Huh-7 and in the series with HEK-293T was “Toxic” each time.
In the case of `CC(C)c1onc(-c2c(Cl)cccc2Cl)c1COc1ccc(-c2nc3ccc(C(=O)O)cc3n2C2CCCCC2)cc1`, the Activity result with Huh-7 and in the series with HEK-293T was “Toxic” in each case.
Turning to `CC(C)c1onc(-c2c(Cl)cccc2Cl)c1COc1ccc(-c2nc3ccc(C(=O)O)cc3n2C2CC2)cc1`, the Activity result in the series on Huh-7 and in the series with HEK-293T was “Toxic” throughout.
As to `CC(C)c1onc(-c2c(Cl)cccc2Cl)c1COc1ccc(-c2nc3ccc(C(=O)O)cc3n2C)cc1Cl`, the Activity entry in the series with Huh-7 and in the series on HEK-293T was “Toxic” in each case.
In the case of `CC(C)c1onc(-c2c(Cl)cccc2Cl)c1COc1ccc(-c2nc3ccc(C(=O)O)cc3n2CC2CCCCC2)c(F)c1`, the Activity entry in the series with Huh-7 and in the series with HEK-293T was “Toxic” throughout.
Consider `CC(C)c1onc(-c2c(Cl)cccc2Cl)c1COc1ccc(-c2nc3ccc(C(=O)O)cc3n2CC2CC2)cc1`, for which the Activity entry with Huh-7 and in the series with HEK-293T was “Toxic” throughout.
On to `CC(=O)C1CCC(Cn2c(-c3ccc(OCc4c(-c5c(Cl)cccc5Cl)noc4C(C)C)cc3)nc3ccc(C(=O)O)cc32)CC1` (stereo not drawn), for which the Activity result in the series on Huh-7 and in the series on HEK-293T was “Toxic” each time. At Vitamin D3 receptor, this molecule came in with an IC50 greater than 10000 nM.
For `CC(C)c1onc(-c2c(Cl)cccc2Cl)c1COc1ccc(-c2nc3ccc(C(=O)O)cc3n2C)cc1`, the Activity entry in the series on Huh-7 and in the series on HEK-293T was “Toxic” throughout.
As for `CC(C)c1onc(-c2c(Cl)cccc2Cl)c1COc1ccc(-c2nc3ccc(C(=O)O)cc3n2C)c(Cl)c1`, the Activity entry in the series on Huh-7 and with HEK-293T was “Toxic” each time.
Turning to `CC(C)c1onc(-c2c(Cl)cccc2Cl)c1COc1ccc(-c2nc3ccc(C(=O)O)cc3n2Cc2ccc(F)cc2)cc1`, the Activity entry in the series on Huh-7 and in the series on HEK-293T was “Toxic” throughout.
As to `CC(C)c1onc(-c2c(Cl)cccc2Cl)c1COc1ccc(-c2nc3ccc(C(=O)O)cc3n2C2CCCCCC2)cc1`, the Activity entry in the series on Huh-7 and in the series with HEK-293T was “Toxic” each time.
Consider `CC(C)c1onc(-c2c(Cl)cccc2Cl)c1COc1ccc(-c2nc3ccc(C(=O)O)cc3n2-c2ccc(F)cc2)cc1`, for which the Activity entry in the series with Huh-7 and in the series on HEK-293T was “Toxic” throughout.
On to `CC(C)Cn1c(-c2ccc(OCc3c(-c4c(Cl)cccc4Cl)noc3C(C)C)cc2)nc2ccc(C(=O)O)cc21`, for which the Activity result in the series on Huh-7 and in the series with HEK-293T was “Toxic” throughout.

The record behind these values is ChEMBL document CHEMBL4622925, “N1-Substituted benzimidazole scaffold for farnesoid X receptor (FXR) agonists accompanying prominent selectivity against vitamin D receptor (VDR)” (Bioorg Med Chem, 2020).
